Screening data deposited in PubChem by Johns Hopkins Ion Channel Center.
Most compounds without a hit are left out; they make up all but 3.7% or so of the library.
KCNK9 inh: inhibitors of human KCNK9 two-pore domain potassium channel. Q9NPC2. HEK293 KCNK9, FluxOR thallium flux fluorescence; hits give low values. B-score at 10 µM. 310,000 tested, 1.2% active. AID 488922;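 active = ratio B-score over 3 SD below the library mean, with starting fluorescence within 5 SD of its mean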;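 also: negative B-score means less thallium flux so channel inhibition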
Target sequence (Q9NPC2 whole entry, looked up, the tested form may be a part): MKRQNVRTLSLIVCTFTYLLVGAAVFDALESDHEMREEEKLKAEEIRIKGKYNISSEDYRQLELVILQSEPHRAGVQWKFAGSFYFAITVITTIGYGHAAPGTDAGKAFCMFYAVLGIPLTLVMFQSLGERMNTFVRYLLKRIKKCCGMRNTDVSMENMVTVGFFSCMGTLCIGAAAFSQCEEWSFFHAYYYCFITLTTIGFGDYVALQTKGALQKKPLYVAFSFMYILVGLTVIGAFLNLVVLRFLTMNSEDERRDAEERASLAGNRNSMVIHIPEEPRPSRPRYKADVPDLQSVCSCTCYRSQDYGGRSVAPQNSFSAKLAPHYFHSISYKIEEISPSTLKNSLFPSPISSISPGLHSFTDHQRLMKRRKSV
KCNQ1 block: blocks the human KCNQ1 potassium channel. B-score at 10 µM. AID 2642. 310,000 tested, 1.3% active. P51787. CHO-K1 KCNQ1, FluxOR thallium flux fluorescence; hits give high values;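 active = compounds whose thallium flux B-score, printed positive for inhibition, exceeds three library SD while starting fluorescence stays within three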;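 also: channel opened by potassium depolarization with thallium stimulus after 20 min compound exposure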
KCNK3 inh: human KCNK3 channel inhibition, primary screen; O14649; CHO-KCNK3 thallium flux, FluxOR fluorescence; hits give low values; B-score at 10 µM; 340,000 tested, 0.84% active;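 active = B-score under library mean minus 4 SD, starting fluorescence ratio at most library mean plus 5 SD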;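 also: more negative B-score means stronger inhibition of thallium flux through KCNK3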
KCNQ1 pot: human KCNQ1 channel potentiation or activation. P51787. CHO-K1 KCNQ1, thallium flux FluxOR fluorescence; hits give high values. B-score at 10 µM. 310,000 tested, 0.35% active. AID 2648;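 active = fluorescence ratio B-score, a plate-corrected score, at least three library SD, with initial intensity B-score within 5 SD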
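assay system = KCNQ1-transfected CHO-K1 cells | medium = assay buffer with matched DMSO | probe or stimulus = depolarizing K+/Tl+ stimulus, K2SO4 and Tl2SO4 each 12.5 mM in 5x stock | dosing = single dose | incubation = dye 90 min, compound 20 min, room temperature | detection = kinetic FluxOR fluorescence, 10 s baseline plus 110 s post-stimulus | evaluation = ratio B score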
hERG protect: hERG (human) protection from proarrhythmic block; activation (rescue from dofetilide block), less the hit threshold, % at 10 µM; 310,000 tested, 0.51% active; AID 1511; CHO-hERG, FluxOR thallium flux, dofetilide IC70 present; Q12809;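 active = activation above the mean of controls blocked by dofetilide plus 5 SD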;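 also: thallium influx through hERG after potassium depolarization seen as dye fluorescence rise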
Kir21 inh: blocks the mouse Kir2.1 inward-rectifier potassium channel | P35561 | HEK293-Kir2.1, FluxOR thallium flux fluorescence; hits give low values | B-score at 10 µM | 310,000 tested, 0.85% active | AID 1672;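 active = fluorescence ratio B-score at or below minus 3 SD of library scores, with starting-brightness B-score within 2 SD, cut at about -4.2 in these data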;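 also: channel flux triggered by added potassium and thallium sulfate stimulus; B-score of peak minus minimum fluorescence over baseline after thallium stimulus; more negative B-score means stronger Kir2.1 block with less thallium influx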
KCNK9 inh conf: confirmation of human KCNK9 potassium channel inhibitors. shares compounds with KCNK9 inh. HEK293 KCNK9 cells, FluxOR thallium flux fluorescence. inhibition, % at 10 µM. 4,900 tested, 43% active. AID 492992;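 active = thallium signal inhibited by more than 5 SD of the compound-free buffer control wells, on both duplicate plates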;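 also: 0% = assay buffer control wells without compound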
Kir2-1 spec: mouse Kir2.1 off-target activity of KCNK9 modulators | shares compounds with KCNK9 inh | Kir2.1 cells, FluxOR thallium flux fluorescence | inhibition, % at 10 µM | 4,900 tested, 4% active | AID 492993;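 active = thallium signal drop more than 5 SD beyond the mean of the no-compound control wells, seen in both duplicate plates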;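 also: signal is fluorescence rise after thallium addition divided by baseline fluorescence; plate controls were assay buffer only for no effect and full block by chlorpromazine control for full effect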
KCNK9 uninduced: second counter-screen for KCNK9 modulators: effect in non-induced cells; shares compounds with KCNK9 inh; non-induced KCNK9-HEK293, FluxOR thallium flux; inhibition, % at 10 µM; 4,900 tested, 40% active; AID 492997;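 active = thallium signal drop beyond 5 SD of the untreated control mean, on both duplicate plates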;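 also: plate controls were buffer only IC0 wells for no effect and SID17386958 at its maximal inhibitory level for full effect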
* marks the source's active call; other numbers are inactive results; i = inactive; nt = no result given.

SMILES	KCNK9 inh	KCNQ1 block	KCNK3 inh	KCNQ1 pot	hERG protect	Kir21 inh	KCNK9 inh conf	Kir2-1 spec	KCNK9 uninduced
COc1ccc(N(CCCN2C(=O)c3cccc4cccc(c34)C2=O)C(=O)c2cccs2)cc1	i	i	i	i	-8	0.43	nt	nt	nt
COc1ccc(CC2(C)OC(c3ccc(Cl)cc3)=NN2C(C)=O)cc1 (stereo not given)	i	i	i	i	-17	0	i	i	i
CN(C)CCn1c(=O)n(-c2ccc(F)cc2)c(=O)c2c3c(sc21)CCCCC3	i	i	i	i	-8	1.8	nt	nt	nt
COc1ccc(OCCNc2cc(N3CCCCC3)ccc2[N+](=O)[O-])cc1	i	i	i	i	0	-0.44	nt	nt	nt
Cc1c(Br)cccc1NC(=O)c1sccc1-n1cccc1	i	i	i	i	3	0.05	nt	nt	nt
C[C@]12CCC[C@H](O1)c1c(cc3c(c1O)C(=O)c1c(O)cc(O)cc1C3=O)O2	-12*	14*	-10*	i	-5	0.05	58%*	i	42%*
C[C@H](CO)N1C[C@H](C)[C@@H](CN(C)S(=O)(=O)c2ccccc2)Oc2ccc(NS(=O)(=O)c3cn(C)cn3)cc2C1=O	nt	nt	i	nt	nt	nt	nt	nt	nt
CCOc1cccc(CN2CCN(c3cccc(C(F)(F)F)c3)CC2)c1O	i	i	i	i	-18	-1.1	i	i	i
O=C(NCCCN1CCOCC1)c1ccc(/C=C2\Oc3ccccc3N(Cc3ccccc3F)C2=O)cc1	i	i	i	i	-12	1.1	nt	nt	nt
CCOc1ccccc1NC(=O)c1cccc(NC(=O)C(C)C)c1	i	i	i	i	-17	-0.62	nt	nt	nt
CCCCCCCCCCOC(=O)Cn1c(COc2ccc(Cl)cc2)[n+](C)c2ccccc21	-10*	i	i	i	-22	-8.9	72%*	50%*	i
CCn1c(C)cc(C=C2C(=O)c3ccccc3C2=O)c1C	i	i	i	i	-6	0.13	nt	nt	nt
Cn1nc(C(=O)OCC(=O)NC2CCS(=O)(=O)C2)c2ccccc2c1=O (stereo not given)	i	i	i	i	-10	1.9	nt	nt	nt
CCN(CC)c1nc(C)nc2c1cnn2CCc1ccccc1	i	i	i	i	-12	-2.1	i	i	i
N#CCC(=O)N/N=C/c1cn(Cc2ccccc2C#N)c2ccccc12	i	i	i	i	1	0	nt	nt	nt
COc1ccccc1CCN1CCCC(CN(C)Cc2ccc(OCCO)cc2)C1 (stereo not given)	i	i	i	i	-10	0.62	nt	nt	nt
Cc1cccc(C(=O)Nc2ccccc2C(=O)OCC(=O)Nc2ccc(C#N)cc2)c1	-9.3*	i	i	i	-15	-0.62	32%*	i	28%*
CCOC(=O)c1c(C)[nH]c(C(=O)COC(=O)C2(C)CC2(Cl)Cl)c1C (stereo not given)	-17*	i	i	i	-7	-0.55	i	i	i
Cc1ccc(NC(=O)C(=O)NCC2CCCN2S(=O)(=O)c2cccs2)c(C)c1 (stereo not given)	i	i	i	i	-14	-0.68	nt	nt	nt
CN1c2ccccc2C(C)(C)[C@]12C=Cc1cc(O)ccc1O2	i	13*	i	i	-27	-5.9*	i	33%*	i
Cc1ccc(S(=O)(=O)N(Cc2ccccc2)c2ccccc2C(=O)Nc2ccccc2C(=O)NCc2ccco2)cc1	-9.6*	8*	i	i	-8	0.01	i	i	34%*
CC1CCCC(NC(=O)COC(=O)/C=C/c2ccc([N+](=O)[O-])cc2)C1C (stereo not given)	nt	nt	i	nt	nt	nt	nt	nt	nt
O=C1NC(=O)/C(=C/c2ccc(N3CCOCC3)o2)N1	i	i	i	i	-6	0.96	nt	nt	nt
O=C(CN1CCOCC1)Nc1ccccc1F	i	i	i	i	-8	1.3	nt	nt	nt
CCC1=C(OC(=O)N(CC)CC)N2C(=O)OC(=NCCc3c[nH]c4ccccc34)[C@]2(Cc2ccccc2)[C@H]2C1=CC[C@H]1C(=O)N(C)C(=O)[C@H]12	-9.5*	i	i	i	-11	1.2	41%*	i	40%*
SMILES	KCNK9 inh	KCNQ1 block	KCNK3 inh	KCNQ1 pot	hERG protect	Kir21 inh	KCNK9 inh conf	Kir2-1 spec	KCNK9 uninduced
O=C(O)CN1C(=O)/C(=C\c2cn(-c3ccccc3)nc2-c2ccccc2)SC1=S	i	i	i	i	-13	-0.8	i	i	i
O=C(CNC(=O)c1ccccc1F)OC(C(=O)Nc1cc(C(F)(F)F)ccc1Cl)c1ccccc1 (stereo not given)	-11*	i	i	i	-9	1.5	i	i	32%*
CCCCC[C@H]1CN(Cc2ccccc2)C(=O)[C@@H]1CC(=O)NCc1ccc(OC)cc1	i	i	i	i	-8	0.75	i	i	28%*
O=C(O)c1ccc(CSc2nc3ccccc3c(=O)n2-c2ccccc2)cc1	i	i	i	i	-4	0.57	nt	nt	nt
O=C(N/N=C/c1ccc(OC(=O)c2ccccc2)c([N+](=O)[O-])c1)c1ccc(O)cc1	i	i	i	i	-9	-0.09	nt	nt	nt
NS(=O)(=O)c1ccc(NCc2cc(Cl)ccc2OCc2ccc(F)cc2)cc1	-13*	i	i	i	-7	-2.3	50%*	i	42%*
O=C(COC(=O)c1cccc(S(=O)(=O)NCc2ccccc2)c1)c1ccccc1	i	i	i	i	-8	0.04	nt	nt	nt
COc1c(C)cc(C(=O)C2CCCN(C(=O)c3cc(C)n(C)n3)C2)cc1C (stereo not given)	i	i	i	i	-1	-0.56	nt	nt	nt
CCCc1nc2c(s1)CCc1onc(-c3ccc(Br)cc3)c1-2	i	i	i	i	-9	0.01	nt	nt	nt
O=C(NCc1n[nH]c(=S)n1-c1ccc(Cl)c(Cl)c1)c1ccco1	i	i	i	i	-8	-0.03	nt	nt	nt
O=C(NCCc1ccccc1)c1ccc2c(c1)OCCCO2	i	i	i	i	-4	-0.69	nt	nt	nt
O=C(NCCSc1c[nH]c2ccccc12)c1ccco1	i	i	i	i	-4	0.97	nt	nt	nt
COc1cccc(Nc2nc(-c3sc(NC(=O)c4ccco4)nc3C)cs2)c1	-11*	i	i	i	-26	-2.9	50%*	i	i
Cc1noc(N)c1C(=O)Nc1ccccc1F	-9.5*	i	i	i	-6	1.4	i	i	i
